Laboratory results published in PMC10515777 (bioRxiv, 2024).

Key:
WT CFTR = WT CFTR (Homo sapiens, UniProt P13569); test: Inside-out patch clamp recording of macroscopic currents, WT CFTR; type: biochemical; settings: for change of CFTR currents: enantiomers perfused at 100 M, inside-out patches, 3 mM ATP
Method in brief: (§1)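 WT, S308A or Y304A CFTR (mutants made by site-directed mutagenesis), C-terminally GFP-tagged in BacMam vector, transfected into CHO cells, then 2% FBS at 30 °C for 2 days. Excised inside-out patches were phosphorylated with 25 units/ml PKA plus 3 mM ATP and held at −30 mV, 25 °C, pH 7.4 NMDG solutions. Fold stimulation is the current ratio with/without perfused compound. Dose-response currents were normalized to pre-titration ATP current and fitted for EC50. Means ± SE of patches.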

Y304A CFTR = Y304A CFTR (Homo sapiens, UniProt P13569, Y304A); test: Inside-out patch clamp recording, Y304A CFTR; type: biochemical; settings: inside-out patches, 3 mM ATP
Method in brief: as §1

S308A CFTR = S308A CFTR (Homo sapiens, UniProt P13569, S308A); test: Inside-out patch clamp recording, S308A CFTR; type: biochemical; settings: inside-out patches, 3 mM ATP
Method in brief: as §1

[1] = ref [9],[10]; cited from earlier work
[2] = ref [8]; cited from earlier work

Chain of WT CFTR (P13569 whole entry, the tested form may be a part): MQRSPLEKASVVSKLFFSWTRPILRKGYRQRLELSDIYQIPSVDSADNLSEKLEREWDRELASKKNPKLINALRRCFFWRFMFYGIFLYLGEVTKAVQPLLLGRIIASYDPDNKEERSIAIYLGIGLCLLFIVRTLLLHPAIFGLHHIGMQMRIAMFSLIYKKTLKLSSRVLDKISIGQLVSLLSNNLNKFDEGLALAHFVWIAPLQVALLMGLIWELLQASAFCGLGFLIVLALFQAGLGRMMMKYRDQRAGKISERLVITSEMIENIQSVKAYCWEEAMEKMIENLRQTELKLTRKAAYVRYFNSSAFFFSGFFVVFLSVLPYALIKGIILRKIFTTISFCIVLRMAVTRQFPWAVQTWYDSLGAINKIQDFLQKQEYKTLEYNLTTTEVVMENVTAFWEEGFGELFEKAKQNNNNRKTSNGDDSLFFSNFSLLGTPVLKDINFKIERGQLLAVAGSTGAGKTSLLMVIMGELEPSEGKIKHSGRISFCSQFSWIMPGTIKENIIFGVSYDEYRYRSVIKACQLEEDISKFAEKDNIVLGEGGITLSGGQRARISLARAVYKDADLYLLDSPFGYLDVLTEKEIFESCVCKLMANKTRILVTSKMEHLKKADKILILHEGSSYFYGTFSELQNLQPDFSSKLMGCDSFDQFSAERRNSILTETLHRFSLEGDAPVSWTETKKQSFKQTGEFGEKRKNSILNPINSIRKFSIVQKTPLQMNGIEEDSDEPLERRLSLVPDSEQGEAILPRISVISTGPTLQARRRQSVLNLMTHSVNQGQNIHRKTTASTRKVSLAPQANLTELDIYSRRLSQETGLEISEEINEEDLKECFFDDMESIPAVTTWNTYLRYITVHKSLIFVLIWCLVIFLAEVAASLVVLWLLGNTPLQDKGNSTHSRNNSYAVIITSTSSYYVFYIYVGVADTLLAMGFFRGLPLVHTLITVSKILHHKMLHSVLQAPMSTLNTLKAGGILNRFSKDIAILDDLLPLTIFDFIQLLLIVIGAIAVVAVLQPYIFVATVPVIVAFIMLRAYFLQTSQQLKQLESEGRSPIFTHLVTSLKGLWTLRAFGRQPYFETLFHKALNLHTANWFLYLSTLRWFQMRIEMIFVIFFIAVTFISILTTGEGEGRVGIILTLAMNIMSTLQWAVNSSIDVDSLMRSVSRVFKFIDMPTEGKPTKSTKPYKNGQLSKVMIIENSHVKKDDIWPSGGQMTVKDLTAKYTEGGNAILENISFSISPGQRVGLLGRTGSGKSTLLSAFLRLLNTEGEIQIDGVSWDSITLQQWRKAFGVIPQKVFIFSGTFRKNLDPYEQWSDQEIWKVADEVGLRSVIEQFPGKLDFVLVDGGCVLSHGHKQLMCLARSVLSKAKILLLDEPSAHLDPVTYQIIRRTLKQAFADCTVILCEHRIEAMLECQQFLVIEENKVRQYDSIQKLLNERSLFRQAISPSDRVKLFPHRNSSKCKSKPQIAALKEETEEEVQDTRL
Chain of Y304A CFTR (P13569 whole entry Y304A): as the sequence (P13569 whole entry, the tested form may be a part) above, with Y304A counted along it
Chain of S308A CFTR (P13569 whole entry S308A): as the sequence (P13569 whole entry, the tested form may be a part) above, with S308A counted along it

## C[C@H](COc1ccccc1)C(=O)n1nc(N)c2ccc(F)cc21 [(R)-’853, (R)-1-(3-Amino-6-fluoro-1H-indazol-1-yl)-2-methyl-3-phenoxypropan-1-one]
WT CFTR
  change of CFTR currents: 0.89 fold

## C[C@H](COc1ccccc1)C(=O)n1nc(N)c2ccc(C(N)=O)cc21 [Compound I1422, (R)-3-Amino-1-(2-methyl-3-phenoxypropanoyl)-1H-indazole-6-carboxamide]
WT CFTR
  IC50: 41000 nM

## C[C@@H](COc1ccc(F)cc1)C(=O)n1nc(N)c2ccc(F)cc21 [(S)-SX263, (S)-1-(3-Amino-6-fluoro-1H-indazol-1-yl)-3-(4-fluorophenoxy)-2-methylpropan-1-one]
WT CFTR
  EC50: 136 ± 60 nM

## C[C@H](COc1ccccc1)C(=O)n1ncc2ccc(C(N)=O)cc21 [Compound I1412, (R)-1-(2-Methyl-3-phenoxypropanoyl)-1H-indazole-6-carboxamide]
Y304A CFTR
  effect of alanine substitution Y304A on compound activity: eliminated the activity
S308A CFTR
  effect of alanine substitution S308A on compound activity: eliminated the activity
WT CFTR
  IC50: 21000 nM

## C[C@@H](COc1ccccc1)C(=O)n1nc(N)c2ccc(CO)cc21 [Compound I1408, (S)-1-(3-Amino-6-(hydroxymethyl)-1H-indazol-1-yl)-2-methyl-3-phenoxypropan-1-one]
WT CFTR
  EC50: 93 ± 42 nM

## C[C@@H](COc1ccccc1)C(=O)n1nc(N)c2ccc(F)cc21 [(S)-’853, (S)-1-(3-Amino-6-fluoro-1H-indazol-1-yl)-2-methyl-3-phenoxypropan-1-one]
Y304A CFTR
  effect of alanine substitution Y304A on compound activity: abolished the potentiating effect
S308A CFTR
  effect of alanine substitution S308A on compound activity: abolished the potentiating effect
WT CFTR
  EC50: 2100 ± 900 nM
  change of CFTR currents: 1.5 fold

## CC(C)(C)c1cc(C(C)(C)C)c(NC(=O)c2c[nH]c3ccccc3c2=O)cc1O [Ivacaftor, N-(2,4-di-tert-butyl-5-hydroxyphenyl)-4-oxo-1,4-dihydroquinoline-3-carboxamide]
[1]
  bound to plasma proteins: 99%
[2]
  water solubility: < 0.05 µg/mL
